Screening data from PubChem BioAssay.
RGS4 inh: human RGS4 inhibition; P49798; HEK293 M3R/RGS4 inducible, Fluo-4 calcium flux; active compounds read high; triggered by carbachol at its EC20; B-score at 10 µM; actives 0.45% (n = 310,000); AID 463165;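 active means B-score, a plate-corrected calcium signal, over three deviations above library mean, with baseline fluorescence within five deviations of library mean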;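 further: RGS4 expression induced by doxycycline in cells with stable M3 receptor; B-score is computed from the integrated fluorescence ratio over baseline after carbachol; higher B-score means a larger calcium signal and so more RGS4 inhibition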
MrgX1 ag: agonists of human MrgX1 receptor. Q96LB2. MrgX1-HEK293 cells, Fluo-4 calcium fluorescence, agonist mode; active compounds read high. B-score at 10 µM. actives 0.44% (n = 310,000). AID 588627;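 active means calcium response B-score plate-corrected fluorescence ratio at least 3 library SD, with starting fluorescence B-score inside 5 SD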
Target sequence (Q96LB2 whole entry, looked up): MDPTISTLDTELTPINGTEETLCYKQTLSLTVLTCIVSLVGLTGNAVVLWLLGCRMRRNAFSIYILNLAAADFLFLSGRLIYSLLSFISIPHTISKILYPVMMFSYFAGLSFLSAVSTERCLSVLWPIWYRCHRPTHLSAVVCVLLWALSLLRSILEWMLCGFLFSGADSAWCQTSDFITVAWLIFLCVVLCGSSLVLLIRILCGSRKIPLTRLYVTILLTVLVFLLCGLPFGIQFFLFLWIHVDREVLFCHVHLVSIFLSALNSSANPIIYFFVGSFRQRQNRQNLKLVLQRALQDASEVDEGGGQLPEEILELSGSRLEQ
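times = overnight plating, then 30 min 37 °C plus 30 min room-temperature dye loading | assay system = stable human MrgX1 HEK293 cell line | input = fifteen thousand cells per well | signal = kinetic calcium dye fluorescence, Fluo-4 NW | dosing = compound delivered in addition one of three | read-out = B-scored fluorescence response ratio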
MrgX1 antag: antagonists of human MrgX1 receptor; AID 588676; Q96LB2; MRGX1-HEK293 calcium flux, Fluo-4, BAM8-22 antagonism; active compounds read low; B-score at 10 µM; actives 1.3% (n = 310,000);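 active means calcium-response B-score plate-corrected more than 3 library SD below zero, starting fluorescence within 5 deviations, no agonist response on first addition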;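 further: peak minus trough fluorescence over baseline after final BAM8-22 challenge near maximal dose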
RGS4 pot: RGS4 potentiation or activation. B-score at 10 µM. HEK293 M3R/inducible RGS4, carbachol calcium flux Fluo4; active compounds read low. actives 0.92% (n = 310,000). AID 463111;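 active means B-score of the integrated calcium signal more than 4 SD below the library mean, with starting fluorescence not abnormally high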;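 further: negative B-score means reduced calcium response which marks RGS4 activation or potentiation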
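Material: Inducible-RGS4 HEK293 cells carrying M3 receptor; also added: carbachol at ECmax as muscarinic agonist stimulus; incubation: compound preincubation 20 min at room temperature before agonist; signal: Fluo4-AM (2 µM) calcium-flux fluorescence, kinetic read; measure: integrated calcium ratio converted to B score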
MrgX1 allo act: allosterically activates human MrgX1 receptor signaling. MrgX1-HEK293, Fluo-4 calcium flux, FDSS; active compounds read high. B-score at 10 µM. actives 0.63% (n = 310,000). AID 588675;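 active means plate-corrected calcium response at least 3 library SD above typical, normal starting fluorescence, not activating the receptor alone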;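 further: compound read alongside a low EC10 to EC30 dose of BAM8-22 agonist; peak minus trough fluorescence over baseline measured at the second addition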
PHOSPHO1 block: blocks human PHOSPHO1 phosphatase activity; inhibition, % at 13.3 µM; Q8TCT1; actives 1.1% (n = 290,000); AID 1565; recombinant PHOSPHO1, absorbance phosphatase assay; in the data active means inhibition above about 60%
Target sequence (Q8TCT1 whole entry, looked up): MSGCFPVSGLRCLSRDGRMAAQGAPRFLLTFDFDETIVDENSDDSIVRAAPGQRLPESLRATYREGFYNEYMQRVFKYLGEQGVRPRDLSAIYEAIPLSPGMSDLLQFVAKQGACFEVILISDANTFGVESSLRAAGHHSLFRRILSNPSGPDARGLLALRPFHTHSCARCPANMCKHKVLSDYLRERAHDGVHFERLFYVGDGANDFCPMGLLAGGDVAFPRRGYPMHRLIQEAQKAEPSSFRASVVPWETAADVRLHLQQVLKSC
MrgX1 allo conf: confirmation of human MrgX1 receptor positive allosteric modulators. shares compounds with MrgX1 allo act. MrgX1-HEK293, Fluo-4 calcium fluorescence, FDSS. actives 13% (n = 1,200). activation (ratio percentage), % at 10 µM. AID 602413;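 active means ratio at least 3 SD above the weak peptide control, stable starting fluorescence, no direct agonism earlier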;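 further: compound followed by low BAM8-22 agonist challenge near EC20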
HEK293 Ca flux: activity in parental HEK293 cells lacking MrgX1; fluorescence ratio F(max-min)/F0 at 10 µM; shares compounds with MrgX1 antag; Fluo-4 calcium fluorescence, FDSS; actives 2% (n = 4,000);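 active means duplicate-averaged calcium fluorescence ratio at least three times the standard deviation of buffer wells, a nonspecific response in parental cells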
HEK293 Ca counter: counter-screen for MrgX1 allosteric activators: effect in parental HEK293 cells; parental HEK293 calcium flux, Fluo-4 fluorescence ratio; active compounds read high; AID 624114; actives 0.4% (n = 4,000); shares compounds with MrgX1 antag; fluorescence ratio F(max-min)/F0 at 10 µM;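 active means calcium fluorescence ratio, averaged over duplicates, at least 3 SD of the buffer-well ratio, meaning a nonspecific response in receptor-free cells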;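 further: untransfected parental HEK293 lacking MrgX1 used as counterscreen for MrgX1 allosteric activators; fluorescence change taken during the second addition on a kinetic imager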
HEK293 Ca cntr2: activity in parental HEK293 cells lacking MrgX1 receptor; shares compounds with MrgX1 antag; Fluo-4 calcium fluorescence (FDSS); active compounds read high; fluorescence ratio F(max-min)/F0 at 10 µM; actives 8.7% (n = 4,000);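 active means calcium fluorescence ratio at least three times the spread of buffer wells, meaning a non-specific response in parental cells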
Each line names hits and unclear results; the compound was inactive in the other large screens (follow-up assays come after a bar, where shown). Only some compounds are listed: those with a hit (about 4.5% of all), similar ones and a draw of the others.

Cc1ccc2oc(C(=O)N3CCCCCC3)c(C)c2c1	MrgX1 allo act 6.47 | MrgX1 allo conf inactive | HEK293 Ca flux inactive | HEK293 Ca counter inactive | HEK293 Ca cntr2 inactive
Cc1ccc(NC2=C(Cl)C(=O)OC2OC(=O)c2ccc(C)cc2)cc1 (stereo not drawn)	MrgX1 allo act 8.58 | MrgX1 allo conf inactive | HEK293 Ca flux inactive | HEK293 Ca counter inactive | HEK293 Ca cntr2 inactive
O=C(NC(=S)NNC(=O)c1ccc(Cl)cc1Cl)c1cccnc1	none
O=C(N/N=C/C1C(c2ccccc2)C1(Cl)Cl)c1cccc(Cl)c1 (stereo not drawn)	none
Cc1ccc(N2CC(C(=O)Nc3ccc(C)c(S(=O)(=O)N(C)C)c3)CC2=O)cc1 (stereo not drawn)	MrgX1 allo act 10 | MrgX1 allo conf inactive | HEK293 Ca flux inactive | HEK293 Ca counter inactive | HEK293 Ca cntr2 inactive
O=C(CSc1nc2ccccc2s1)Nc1cc(S(=O)(=O)N2CCOCC2)ccc1O	none
CCN(CC)CCN(C(=O)Cn1nnc(-c2ccc(C)o2)n1)C(C(=O)NC1CCCC1)c1ccc(F)cc1 (stereo not drawn)	none (no result: MrgX1 ag, MrgX1 antag, MrgX1 allo act)
Cn1c(=O)c2c(nc(SCCN3CCOCC3)n2C)n(C)c1=O	none
CCOC(=O)c1sc(=NC(=O)c2ccccc2)n(C)c1C	none
O=C(CN(C1CCCCC1)C1CCCCC1)N1CCc2ccccc2C1	MrgX1 allo act 8.8 | MrgX1 allo conf inactive | HEK293 Ca flux inactive | HEK293 Ca counter inactive | HEK293 Ca cntr2 inactive
CC1CCCN(c2nc3c(c(=O)n(C)c(=O)n3C)n2Cc2ccccc2)C1 (stereo not drawn)	MrgX1 allo act 7.1 | MrgX1 allo conf inactive | HEK293 Ca flux inactive | HEK293 Ca counter inactive | HEK293 Ca cntr2 inactive
CC1CN(C(=O)c2ccc(N3CCCCC3)c([N+](=O)[O-])c2)CC(C)O1 (stereo not drawn)	none
CNc1nc2[nH]c(=O)c3c(c2s1)OC(N)=C(C#N)C3c1cccc(F)c1 (stereo not drawn)	MrgX1 allo act 17 | MrgX1 allo conf inactive | HEK293 Ca flux inactive | HEK293 Ca counter inactive | HEK293 Ca cntr2 inactive
CC1(C)CC(=O)c2sc(NC(=O)C3COc4ccccc4O3)nc2C1 (stereo not drawn)	MrgX1 allo act 9.4 | MrgX1 allo conf inactive | HEK293 Ca flux inactive | HEK293 Ca counter inactive | HEK293 Ca cntr2 inactive
COc1ccccc1/C=C(/C#N)C(=O)O	none
COC(=O)C1CSC(C(=O)OC)N1C(=O)Nc1ccccc1 (stereo not drawn)	none
O=C(NCCN1CCOCC1)c1ccc(/C=C2\Sc3ccccc3N(Cc3ccccc3F)C2=O)cc1	none
Cc1c(NC(=O)COc2ccc3ccc(=O)oc3c2)c(=O)n(-c2ccccc2)n1C	none (no result: PHOSPHO1 block)
CNc1nc(Sc2ccccc2)cc(C(F)(F)F)n1	MrgX1 allo act 21.5 | MrgX1 allo conf inactive | HEK293 Ca flux inactive | HEK293 Ca counter inactive | HEK293 Ca cntr2 inactive
O=C(c1ccc(C23CC4CC(CC(C4)C2)C3)o1)N1CCOCC1	MrgX1 allo act 11 | MrgX1 allo conf inactive | HEK293 Ca flux inactive | HEK293 Ca counter inactive | HEK293 Ca cntr2 inactive
CNc1nc(Sc2cccc(C(F)(F)F)c2)cc(C(F)(F)F)n1	MrgX1 allo act 10.3 | MrgX1 allo conf inactive | HEK293 Ca flux inactive | HEK293 Ca counter inactive | HEK293 Ca cntr2 inactive
O=C(COC(=O)Cc1c[nH]c2ccccc12)Nc1c(Cl)cccc1C(F)(F)F	none (no result: PHOSPHO1 block)
COc1ccc(-c2[nH]ncc2-c2cnn(-c3ccccc3)c2)c(O)c1	MrgX1 allo act 9.4 | MrgX1 allo conf inactive | HEK293 Ca flux inactive | HEK293 Ca counter inactive | HEK293 Ca cntr2 inactive
Cc1cc(NC(=O)/C(C#N)=C/c2ccco2)n(-c2ccccc2)n1	none
O=C(Nc1nnc(SCC(=O)N2CCCCC2)s1)c1cccs1	MrgX1 allo act 7.1, PHOSPHO1 block 74 | MrgX1 allo conf inactive | HEK293 Ca flux inactive | HEK293 Ca counter inactive | HEK293 Ca cntr2 inactive
O=C(Nc1nc(-c2cccs2)c(C(=O)C(F)(F)F)s1)c1ccco1	MrgX1 allo act 7.6 | MrgX1 allo conf inactive | HEK293 Ca flux inactive | HEK293 Ca counter inactive | HEK293 Ca cntr2 inactive
CCOC(=O)Cc1csc(SCC(=O)NC2CCCC(C)C2C)n1 (stereo not drawn)	none
Cc1cc(NC(=O)c2cc(-c3cccc(OCC(C)C)c3)nc3ccccc23)no1	none
COc1ccccc1C(=O)N/C(=C\c1cn(S(=O)(=O)N(C)C)c2ccccc12)C(=O)N1CCCCC1	none
COc1cc(NC(=O)C(Cc2ccccc2)n2cccc2)cc(OC)c1 (stereo not drawn)	MrgX1 allo act 7.1 | MrgX1 allo conf inactive | HEK293 Ca flux inactive | HEK293 Ca counter inactive | HEK293 Ca cntr2 inactive
Cc1ccc(C2C=C(c3ccccc3OC(F)F)Nc3ncnn32)cc1 (stereo not drawn)	none
Cc1cnn(-c2cc(Oc3ccccc3)ncn2)c1	MrgX1 allo act 8.77 | MrgX1 allo conf inactive | HEK293 Ca flux inactive | HEK293 Ca counter inactive | HEK293 Ca cntr2 inactive
CCN(c1ccccc1)S(=O)(=O)c1ccc(Cl)nc1	MrgX1 allo act 9.38 | MrgX1 allo conf inactive | HEK293 Ca flux inactive | HEK293 Ca counter inactive | HEK293 Ca cntr2 inactive
CCN(c1ccccc1)S(=O)(=O)c1ccc(N)c(OC)c1	MrgX1 allo act 6.63 | MrgX1 allo conf inactive | HEK293 Ca flux inactive | HEK293 Ca counter inactive | HEK293 Ca cntr2 inactive
O=C(Cc1ccccc1)NC1CCSc2ccccc21 (stereo not drawn)	none
Cc1ccccc1Cn1ccc(NC(=O)CCSc2nc(-c3ccco3)cc(C(F)(F)F)n2)n1	none
CCCCCCCNC(=O)CN1C(=O)CSc2ccc(S(=O)(=O)N3CCOCC3)cc21	none
COc1cccc(CNC(=O)C2CCC(CNc3c(N4CCC(C)CC4)c(=O)c3=O)CC2)c1 (stereo not drawn)	none
Cc1ccc(Oc2ncnc3sccc23)cc1	MrgX1 allo act 17.1 | MrgX1 allo conf 2.5% | HEK293 Ca flux inactive | HEK293 Ca counter inactive | HEK293 Ca cntr2 inactive
CC(C)n1c(CN(C)Cc2ccccc2)nc2c1c(=O)n(C)c(=O)n2C	MrgX1 allo act 7.8 | MrgX1 allo conf 13% | HEK293 Ca flux inactive | HEK293 Ca counter inactive | HEK293 Ca cntr2 inactive
Cc1noc(C)c1C(=O)NCc1ccccc1Br	none
